# STAT3 act: IL-6 driven STAT3 reporter potentiators, primary screen, U3A cells, luciferase, luminescence, MLSCN library; activation (% of control), % at 5.6 µM; AID 871, 2007; IL-6 STAT3-luciferase reporter; 100% = signal with IL-6 EC80 alone; 190,000 compounds, 0.91% hits;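 active = activation above the screen-wide mean of compound activation plus 3 SD, cut at about 130% in these data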;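 note: 0% = background luminescence of wells with medium and substrate only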
#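 Assay system – human STAT1-deficient U3A cells with stable STAT3-luciferase reporter · Also added – IL-6 (33 ng/mL) · Schedule – compound 1 h, then IL-6 6 h at 37 °C · Technique – reporter luminescence signal · Evaluation – % activation versus median of IL-6-stimulated wells · Benchmarks – IL-6-only wells as 100% reference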
# STAT1 inh: STAT1 signaling inhibitors, primary screen, cell-based, HTS, luciferase reporter. 200,000 compounds, 0.35% hits. NIH 3T3 STAT1-luciferase reporter, IFN-gamma, luminescence. AID 920, 2007. inhibition, % at 5.5 µM;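 active = inhibition above a set limit, the mean inhibition across all tested compounds plus 3 SD, cut at about 34% in these data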;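 note: 0% = IFN-gamma with DMSO and 100% = IFN-gamma with 300 µM nifuroxazide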
# STAT1 activator: STAT1 signaling activators, primary screen, cell-based, HTS, luciferase reporter | NIH 3T3 STAT1-luciferase reporter, IFN-gamma, luminescence; 100% = IFN-gamma alone, no compound | 200,000 compounds, 2.6% hits | AID 932, 2007 | activation (% of control), % at 5.5 µM;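 active = activation above the screen-wide mean activation plus 3 SD, cut at about 130% in these data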;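 note: raw ratio to IFN-gamma control signal so 100% means no change and 0% no light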
# STAT3 inh: IL-6 driven STAT3 reporter inhibitors, primary screen, U3A cells, luciferase, luminescence, MLSCN library. IL-6 STAT3-luciferase reporter; host cell line lacks STAT1. inhibition, % at 5.5 µM. 190,000 compounds, 0.89% hits. AID 862, 2007;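 active = inhibition above the mean inhibition across all screened compounds plus 3 SD, cut at about 44% in these data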;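 note: 0% = DMSO only wells and 100% = 100 µM nifuroxazide control wells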
# Cl transport mod: KCC2 cotransporter modulators, thallium flux, primary screen, cell-based, HEK293 KCC2, FluoZin-2 fluorescence, MLSMR | Solute carrier family 12 member 5 (Homo sapiens), Q9H2X9 | KCC2 cells, thallium flux FluoZin-2 fluorescence | B-score of Tl+ flux slope (higher = more flux/activation; lower = inhibition) at 10 µM | 190,000 compounds, 2.2% hits;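 active = thallium flux slope and its plate-corrected score both differing from the plate sample mean at a set confidence after two filtering rounds, in either direction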;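 note: slope of fluorescence scaled to starting intensity during 10 to 20 s after thallium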
# Target sequence (Q9H2X9 whole entry, looked up): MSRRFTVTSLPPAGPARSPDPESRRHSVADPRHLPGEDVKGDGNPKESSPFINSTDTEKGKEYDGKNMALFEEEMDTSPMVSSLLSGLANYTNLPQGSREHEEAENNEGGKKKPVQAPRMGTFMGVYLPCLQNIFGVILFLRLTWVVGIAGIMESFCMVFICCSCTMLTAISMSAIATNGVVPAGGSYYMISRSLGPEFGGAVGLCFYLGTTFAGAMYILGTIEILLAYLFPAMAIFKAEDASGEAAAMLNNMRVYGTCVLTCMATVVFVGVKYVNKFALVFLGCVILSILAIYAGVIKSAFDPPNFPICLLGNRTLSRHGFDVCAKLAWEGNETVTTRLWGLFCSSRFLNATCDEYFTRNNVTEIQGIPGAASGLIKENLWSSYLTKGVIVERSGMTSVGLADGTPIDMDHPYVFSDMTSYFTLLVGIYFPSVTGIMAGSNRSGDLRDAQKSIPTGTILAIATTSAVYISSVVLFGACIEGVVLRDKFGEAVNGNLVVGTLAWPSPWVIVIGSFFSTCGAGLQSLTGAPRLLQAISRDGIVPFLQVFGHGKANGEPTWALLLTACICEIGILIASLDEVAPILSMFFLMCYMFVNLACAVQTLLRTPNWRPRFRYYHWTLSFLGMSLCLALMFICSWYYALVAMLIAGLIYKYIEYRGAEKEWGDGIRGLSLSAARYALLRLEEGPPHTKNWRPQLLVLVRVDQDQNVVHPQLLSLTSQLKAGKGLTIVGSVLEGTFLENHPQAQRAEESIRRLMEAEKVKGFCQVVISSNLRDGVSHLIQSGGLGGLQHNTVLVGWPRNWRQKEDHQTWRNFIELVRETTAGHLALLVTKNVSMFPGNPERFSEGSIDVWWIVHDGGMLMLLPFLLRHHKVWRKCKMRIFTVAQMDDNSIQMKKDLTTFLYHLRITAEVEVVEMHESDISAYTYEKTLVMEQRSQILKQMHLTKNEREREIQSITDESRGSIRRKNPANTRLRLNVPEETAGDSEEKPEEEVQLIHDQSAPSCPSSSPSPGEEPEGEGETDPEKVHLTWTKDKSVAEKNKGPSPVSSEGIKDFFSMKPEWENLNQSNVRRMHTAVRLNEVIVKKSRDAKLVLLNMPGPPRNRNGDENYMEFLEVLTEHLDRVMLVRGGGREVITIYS
# HSV replic up: enhancers of HSV replication in host cells, fold increase, host cell viability; HSV replication augmentation in cells; maximum fold increase; 220,000 compounds, 0.005% hits; in the data active = maximum fold increase above about 1.5; inconclusive = no clear call, values can overlap the other calls; tested in PC3 cells
# KCC2 secondary: KCC2 modulators in sodium-free buffer, confirmation, cell-based, HEK293 KCC2, thallium flux, secondary assay | shares compounds with Cl transport mod | FluoZin2 fluorescence; stronger effect = higher value | normalised thallium flux (F/F0 slope) at 10 µM | 3,700 compounds, 15% hits;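 active = thallium flux slope above the same plate's solvent-only control mean plus 3 SD; inconclusive = the two replicate wells disagree; inactive = no significant difference from solvent-only control wells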
# KCC2 bumet counter: thallium flux persisting under bumetanide in KCC2 cells, confirmation, counter-screen for KCC2 modulator project, cell-based, HEK293 KCC2, FluoZin2, secondary assay 3. shares compounds with Cl transport mod. HEK293-KCC2 + bumetanide/ouabain; stronger effect = higher value. normalized thallium flux at 10 µM. 3,700 compounds, 49% hits;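 active = thallium entry rate above the same plate's blocked-transporter control wells by more than 3 SD; inconclusive = the two repeat wells disagree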;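 note: raw slope of fluorescence over initial fluorescence between 10 and 20 s after thallium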
# KCC2 sec2: KCC2 modulators without ouabain present, confirmation, cell-based, HEK293 KCC2, thallium flux, FluoZin2, secondary assay 2. thallium flux FluoZin2 fluorescence; actives lie on both sides; F/F0 rise rate, 10–20 s post-thallium. shares compounds with Cl transport mod. normalized thallium flux at 10 µM. 3,700 compounds, 23% hits;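 active = thallium flux slope more than 3 SD above or below the plate's solvent-only control mean, mostly below; inconclusive = the two repeat wells disagreed; inactive = no significant shift from solvent-only controls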;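 note: raw slope with 0.1% DMSO as baseline and bumetanide as block control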
# HEK counter1: thallium flux modulation in parental HEK cells, confirmation, counter-screen for KCC2 modulator project, cell-based, counterscreen 1 | HEK293 parental cells, thallium flux FluoZin2, ouabain; baseline-ratio fluorescence slope, 10–20 s after thallium | shares compounds with Cl transport mod | thallium flux rate (normalised fluorescence) at 10 µM | AID 1716, 2009 | 3,700 compounds, 46% hits;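 active = thallium flux rate significantly above the same plate's solvent-only control wells, beyond their mean plus 3 SD; inconclusive = the two replicate wells gave conflicting results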
# KCC2 ouabain: KCC2 inhibitors and activators, ouabain retest, confirmation, HEK-KCC2 cells; HEK293-KCC2, thallium flux FluoZin2 fluorescence; bidirectional: low = inhibitor, high = activator; 3,700 compounds, 48% hits; shares compounds with Cl transport mod; raw Tl+ flux slope (below DMSO = inhibition, above = activation) at 10 µM;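 active = thallium flux slope beyond 3 SD from same-plate DMSO control mean in most replicates, usually higher, sometimes lower; inconclusive = repeat tests gave conflicting results; inactive = no significant difference from controls in most replicates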;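 note: slope of initial-normalized fluorescence between seconds 10 and 20 after thallium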
# HEK293 Tl flux2: native HEK Tl+ uptake effects, second counter-screen – HEK cells, counterscreen 2, counter-screen for KCC2 modulator project, confirmation. HEK293 parental, thallium flux FluoZin-2 fluorescence slope. thallium flux slope at 10 µM. shares compounds with Cl transport mod. AID 1718, 2009. 3,700 compounds, 33% hits;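 active = thallium flux slope above the same plate's solvent-control mean plus 3 SD in both duplicate wells; inconclusive = duplicate wells that disagreed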;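 note: run without ouabain in cells lacking the KCC2 cotransporter; slope of fluorescence scaled to its starting value between 10 and 20 s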
# The depositor's hits bear a star; i = inactive; ? = inconclusive; . = not tested or not shown. Rows were chosen to be rich in hits. Some 5.5% of all compounds tested hit in one or more screens of this group.
SMILES,STAT3 act,STAT1 inh,STAT1 activator,STAT3 inh,Cl transport mod,HSV replic up,KCC2 secondary,KCC2 bumet counter,KCC2 sec2,HEK counter1,KCC2 ouabain,HEK293 Tl flux2
O=C(c1ccc(N2CCCCCC2)c([N+](=O)[O-])c1)N1CCc2ccccc21,107,5,96,-11,-6.7*,i,0.015,?,0.023*,0.0071,0.012,0.0094
COc1ccc(C(=O)NCC(=O)OCC(=O)c2ccc3c(c2)NC(=O)CO3)cc1,106,-1,101,-7,0.17,i,.,.,.,.,.,.
CCCC(=O)N1CCN(c2ccc(NC(=O)c3ccc(Br)o3)cc2)CC1,92,-5,104,13,0.71,i,.,.,.,.,.,.
CCC1CCCCN1C(=O)c1c[nH]c2ccc(S(=O)(=O)N(C)c3ccc(Cl)cc3)cc2c1=O (centres undefined),99,-1,101,8,.,i,0.016,?,?,0.0065,0.015,0.0092
CCN(CC)CCn1c(=S)[nH]c2ccc(Br)cc2c1=O,91,8,92,21,17*,i,0.017,0.017*,0.031,0.011*,0.02,?
COc1cccc(C(=O)Nc2nnc(-c3ccc(F)cc3)o2)c1,.,.,.,.,15*,i,0.0096*,0.05*,0.047*,0.035*,0.047*,0.023*
O/N=C/c1cc(Br)ccc1OCc1ccc(F)cc1,89,-14,116,21,.,i,.,.,.,.,.,.
COc1ccc(/C=C/C(=O)NC(=S)NNC(=O)c2ccco2)cc1OC,.,.,.,.,.,i,.,.,.,.,.,.
CSc1nc(SC(C)C(=O)O)c2c3c(sc2n1)COC(C)(C)C3 (centres undefined),.,.,.,.,4.8*,i,0.0054,0.02*,?,0.032*,0.034*,0.021*
CCC1=NN2C(=N)/C(=C\c3cccn3-c3ccc(Br)cc3)C(=O)N=C2S1,91,5,95,20,11*,i,0.0075,0.022*,0.033,0.019*,0.025*,0.014*
Cc1onc(-c2ccccc2)c1C(=O)N/N=C/c1cc2c(cc1Cl)OCO2,97,2,98,3,-0.09,i,.,.,.,.,.,.
CC(C)(C)C(=O)/C=c1\[nH]c(=O)/c(=C\c2ccc(F)cc2)s1,88,0,98,14,.,i,.,.,.,.,.,.
Cc1nc(-c2ccccc2)sc1-c1ccn[nH]1,81,-25,122,29,-1.4,i,.,.,.,.,.,.

# Screening results from PubChem BioAssay.
